Laboratory results taken from ChEMBL document CHEMBL1153792, “Synthesis, characterization and evaluation of antibacterial activity of some thiazolo[3,2-b][1,2,4]triazole incorporating diphenylsulfone moieties” (2009).
≈ marks a conversion by molar mass, not a printed value.

Key:
Assay type in all cases: functional
Bacillus cereus = experiment: Antimicrobial activity against Bacillus cereus ATCC 14579 after 18 to 24 hrs by liquid broth method
Outline: (§1)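 Serial twofold dilution in Mueller–Hinton broth in 96-well format. Compounds were dissolved in DMSO and tested at final levels of 1024, 512, 256, 128, 64, 32, 16, 8, 4 and 2. Inoculum was a 0.5 McFarland suspension. Plates were incubated at 37 °C for 18–24 h. MIC was read by eye as the lowest concentration clearly inhibiting growth.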

Staphylococcus aureus = experiment: Antimicrobial activity against Staphylococcus aureus ATCC 12600 after 18 to 24 hrs by liquid broth method; outline: as §1
Enterococcus faecalis = experiment: Antimicrobial activity against Enterococcus faecalis ATCC 19433 after 18 to 24 hrs by liquid broth method; outline: as §1
Escherichia coli = experiment: Antimicrobial activity against Escherichia coli ATCC 11775 after 18 to 24 hrs by liquid broth method; outline: as §1
Citrobacter freundii = experiment: Antimicrobial activity against Citrobacter freundii ATCC 8090 after 18 to 24 hrs by liquid broth method; outline: as §1
Acinetobacter baumannii = experiment: Antimicrobial activity against Acinetobacter baumannii ATCC 19606 after 18 to 24 hrs by liquid broth method; outline: as §1
Pseudomonas aeruginosa = experiment: Antimicrobial activity against Pseudomonas aeruginosa ATCC 9027 after 18 to 24 hrs by liquid broth method; outline: as §1
[1] = tested on: Staphylococcus epidermidis; experiment: Antimicrobial activity against Staphylococcus epidermidis ATCC 14990 after 18 to 24 hrs by liquid broth method; outline: as §1

Structure (SMILES) | MIC (Bacillus cereus) [µg/mL] | MIC (Staphylococcus aureus) [µg/mL] | MIC (Enterococcus faecalis) [µg/mL] | MIC (Escherichia coli) [µg/mL] | MIC (Citrobacter freundii) [µg/mL] | MIC (Acinetobacter baumannii) [µg/mL] | MIC (Pseudomonas aeruginosa) [µg/mL] | MIC [1] [µg/mL]
O=S(=O)(c1ccccc1)c1ccc(-c2nc3scc(-c4ccc(Br)cc4)n3n2)cc1 | 128 (≈ 258 µM) | 128 (≈ 258 µM) | 256 (≈ 516 µM) | 64 (≈ 129 µM) | 128 (≈ 258 µM) | 64 (≈ 129 µM) | 128 (≈ 258 µM) | 64 (≈ 129 µM)
O=C(CSc1nnc(-c2ccc(S(=O)(=O)c3ccc(Br)cc3)cc2)[nH]1)c1ccc(Br)cc1 | 256 (≈ 431 µM) | 128 (≈ 216 µM) | 128 (≈ 216 µM) | 64 (≈ 108 µM) | 128 (≈ 216 µM) | 64 (≈ 108 µM) | 128 (≈ 216 µM) | 64 (≈ 108 µM)
O=S(=O)(c1ccc(Br)cc1)c1ccc(-c2nc3scc(-c4ccccc4)n3n2)cc1 | 256 (≈ 516 µM) | 128 (≈ 258 µM) | 256 (≈ 516 µM) | 64 (≈ 129 µM) | 128 (≈ 258 µM) | 64 (≈ 129 µM) | 128 (≈ 258 µM) | 64 (≈ 129 µM)
O=S(=O)(c1ccc(Cl)cc1)c1ccc(-c2nc3scc(-c4ccccc4)n3n2)cc1 | > 1020 | > 1020 | > 1020 | 1020 (≈ 2270 µM) | > 1020 | 512 (≈ 1130 µM) | > 1020 | > 1020
O=C(CSc1nnc(-c2ccc(S(=O)(=O)c3ccccc3)cc2)[nH]1)c1ccccc1 | 128 (≈ 294 µM) | 64 (≈ 147 µM) | 256 (≈ 588 µM) | 64 (≈ 147 µM) | 128 (≈ 294 µM) | 64 (≈ 147 µM) | 128 (≈ 294 µM) | 64 (≈ 147 µM)
O=S(=O)(c1ccc(Cl)cc1)c1ccc(-c2nc3scc(-c4ccc(Br)cc4)n3n2)cc1 | > 1020 | 512 (≈ 964 µM) | > 1020 | > 1020 | > 1020 | 128 (≈ 241 µM) | > 1020 | > 1020
O=C(CSc1nnc(-c2ccc(S(=O)(=O)c3ccccc3)cc2)[nH]1)c1ccc(Br)cc1 | 512 (≈ 995 µM) | 512 (≈ 995 µM) | 512 (≈ 995 µM) | 512 (≈ 995 µM) | 512 (≈ 995 µM) | 512 (≈ 995 µM) | 512 (≈ 995 µM) | 512 (≈ 995 µM)
O=S(=O)(c1ccccc1)c1ccc(-c2nnc(S)[nH]2)cc1 | 1020 (≈ 3230 µM) | 512 (≈ 1610 µM) | > 1020 | 512 (≈ 1610 µM) | > 1020 | 256 (≈ 807 µM) | > 1020 | > 1020
CN(C)[C@@H]1C(O)=C(C(N)=O)C(=O)[C@@]2(O)C(O)=C3C(=O)c4c(O)cccc4[C@@](C)(O)[C@H]3C[C@@H]12 [TETRACYCLINE] | 0.094 (≈ 0.212 µM) | 0.19 (≈ 0.428 µM) | 32 (≈ 72 µM) | 1.5 (≈ 3.38 µM) | 1 (≈ 2.25 µM) | 1.5 (≈ 3.38 µM) | 12 (≈ 27 µM) | 24 (≈ 54 µM)
O=S(=O)(c1ccccc1)c1ccc(-c2nc3scc(-c4ccccc4)n3n2)cc1 | 512 (≈ 1230 µM) | 128 (≈ 307 µM) | 512 (≈ 1230 µM) | 64 (≈ 153 µM) | 128 (≈ 307 µM) | 64 (≈ 153 µM) | 128 (≈ 307 µM) | 64 (≈ 153 µM)
O=C(CSc1nnc(-c2ccc(S(=O)(=O)c3ccc(Cl)cc3)cc2)[nH]1)c1ccc(Br)cc1 | 64 (≈ 117 µM) | 64 (≈ 117 µM) | 256 (≈ 466 µM) | 64 (≈ 117 µM) | 128 (≈ 233 µM) | 64 (≈ 117 µM) | 64 (≈ 117 µM) | 64 (≈ 117 µM)
CC1(C)S[C@@H]2[C@H](NC(=O)[C@H](N)c3ccccc3)C(=O)N2[C@H]1C(=O)O [AMPICILLIN] | – | 0.5 (≈ 1.43 µM) | 0.5 (≈ 1.43 µM) | – | 2 (≈ 5.72 µM) | – | – | 0.064 (≈ 0.183 µM)
O=C(CSc1nnc(-c2ccc(S(=O)(=O)c3ccc(Cl)cc3)cc2)[nH]1)c1ccccc1 | 64 (≈ 136 µM) | 64 (≈ 136 µM) | 256 (≈ 545 µM) | 64 (≈ 136 µM) | 128 (≈ 272 µM) | 64 (≈ 136 µM) | 64 (≈ 136 µM) | 64 (≈ 136 µM)
O=S(=O)(c1ccc(Cl)cc1)c1ccc(-c2nnc(S)[nH]2)cc1 | 1020 (≈ 2910 µM) | 1020 (≈ 2910 µM) | > 1020 | 1020 (≈ 2910 µM) | > 1020 | 256 (≈ 728 µM) | 1020 (≈ 2910 µM) | 1020 (≈ 2910 µM)
O=C(CSc1nnc(-c2ccc(S(=O)(=O)c3ccc(Br)cc3)cc2)[nH]1)c1ccccc1 | 128 (≈ 249 µM) | 128 (≈ 249 µM) | 256 (≈ 498 µM) | 64 (≈ 124 µM) | 128 (≈ 249 µM) | 64 (≈ 124 µM) | 128 (≈ 249 µM) | 64 (≈ 124 µM)
O=S(=O)(c1ccc(Br)cc1)c1ccc(-c2nnc(S)[nH]2)cc1 | 64 (≈ 161 µM) | 64 (≈ 161 µM) | 256 (≈ 646 µM) | 64 (≈ 161 µM) | 128 (≈ 323 µM) | 64 (≈ 161 µM) | 128 (≈ 323 µM) | 256 (≈ 646 µM)
O=S(=O)(c1ccc(Br)cc1)c1ccc(-c2nc3scc(-c4ccc(Br)cc4)n3n2)cc1 | 256 (≈ 445 µM) | 128 (≈ 222 µM) | 256 (≈ 445 µM) | 64 (≈ 111 µM) | 128 (≈ 222 µM) | 64 (≈ 111 µM) | 128 (≈ 222 µM) | 64 (≈ 111 µM)
